Measured values collected from several papers.
Lines come from different studies, so protocols differ.

| SMILES | cell line | effect on | action | method | time | IC50 |
| --- | --- | --- | --- | --- | --- | --- |
| CCc1c2c(nc3ccc(OC(=O)N4CCC(N5CCCCC5)CC4)cc13)-c1cc3c(c(=O)n1C2)COC(=O)[C@]3(O)CC | HCCLM3 | cell growth or viability |  | MTT | 72 h | 33400 nM |
| COc1cc(Nc2nccc(-c3cnn4nc(OC)ccc34)n2)cc(C(F)(F)F)c1 | EFO-27 | cell growth or viability |  | ATP luminescence |  | 790 nM |
| COc1ccccc1-c1c(C)oc2cc(OC(=O)c3cccs3)ccc2c1=O | human Neutrophil | cell migration | inhibitor |  |  | 320 nM |
| O=C1CCCCC1C1C2C=CC=CC1C(CCCCOC1CCCCO1)=C2 (stereo not shown) | U-937 | cell growth or viability |  | flow cytometry |  | 143 nM |
| N=C(N)c1ccc(OCCCCCOc2ccc(C(=N)N)cc2)cc1 | J774 | cell growth or viability |  | resazurin | 48 h | 23800 nM |
| O=C1CCCCC1C1C2C=CC=CC1C(C1CC1)=C2 (stereo not shown) | U-937 | cell growth or viability |  | flow cytometry |  | 41 nM |
| Cl.Oc1cccc2c1[nH]c1c(C3=CC4(O)CC/C=C\CCCCN5CCC3C3(CC6/C=C\CCCCN6C43)C5)nccc12 (single isomer, unassigned; (+)) | KB | cell growth or viability |  | neutral red | 48 h | 0.69 µg/mL |
| COc1ccc(C=CC(=O)c2cccc([N+](=O)[O-])c2)cc1OC | J774 | cell growth or viability |  | MTT | 24 h | 25 µg/mL |
| CCCCCC/C=C1\CC2C=CC=CC1C2C1CCCCC1=O (stereo not shown) | U-937 | cell growth or viability |  | flow cytometry |  | 34 nM |
| Cc1cc(=O)oc2ccc(-c3cc(-c4ccccc4)nc(N)n3)c(O)c12 | KB | cell growth or viability |  | MTT | 72 h | > 128 µg/mL |
| COc1ccccc1-c1c(C(F)(F)F)oc2cc(OC(=O)c3ccco3)ccc2c1=O | human Neutrophil | cell migration | inhibitor |  |  | 180 nM |
| O=C1CCCCC1C1C2C=CC=CC1/C(=C/Cc1ccccc1)C2 (stereo not shown) | U-937 | cell growth or viability |  | flow cytometry |  | 59 nM |
| Cc1cc(=O)oc2ccc(-c3cc(-c4cccc(Cl)c4)nc(N)n3)c(O)c12 | KB | cell growth or viability |  | MTT | 72 h | > 128 µg/mL |
| COc1ccccc1-c1c(C(F)(F)F)oc2cc(OC(=O)c3ccccc3)ccc2c1=O | human Neutrophil | cell migration | inhibitor |  |  | 120 nM |
| COc1ccc(C=CC(=O)c2ccc(F)cc2)cc1OC | J774 | cell growth or viability |  | MTT | 24 h | 100 µg/mL |
| Cc1ccc(-c2cc(-c3ccc4oc(=O)cc(C)c4c3O)nc(N)n2)cc1 | KB | cell growth or viability |  | MTT | 72 h | > 128 µg/mL |
| CC(C)C[C@H](NC(=O)[C@H](Cc1ccccc1)NC(=O)c1cnccn1)B(O)O | NCI-H1703 | cell growth or viability |  | ATP luminescence |  | 12 nM |
| COc1cc(-c2ncn(/C=C\C(=O)OC(C)C)n2)cc(C(F)(F)F)c1 | ML-2 | cell growth or viability |  |  | 72 h | 99 nM |
| O=C(N/N=C/c1c(O)ccc2ccccc12)c1cc(-c2ccc3ccccc3c2)n[nH]1 | UACC-903 | cell growth or viability |  | MTS | 24 h | 19500 nM |
| COc1cc(OC)c(/C=C/S(=O)(=O)Nc2ccc(OC)c(N)c2)c(OC)c1 | RF48 | cell growth or viability |  | trypan blue | 96 h | 4 nM |
| COc1ccccc1-c1c(C(F)(F)F)oc2cc(OC(=O)C(C)C)ccc2c1=O | human Neutrophil | cell migration | inhibitor |  |  | 200 nM |
| Nc1ncc(-c2cnn(C3CCNCC3)c2)cc1-c1nnc(CC2CC2)o1 | U-937 | cell growth or viability |  | trypan blue | 72 h | 380 nM |
| COc1cc(O)c(CC=C(C)C)c(O)c1C(=O)/C=C/c1ccc(O)cc1 | J774 | cell growth or viability |  | resazurin | 48 h | 60800 nM |
| Oc1ccc(Nc2nc(-c3ccc(Cl)cc3)cs2)cc1 | UACC-903 | cell growth or viability |  | MTS | 72 h | 33600 nM |
| COc1ccccc1-c1c(C(F)(F)F)oc2cc(OC(=O)C3CC3)ccc2c1=O | human Neutrophil | cell migration | inhibitor |  |  | 360 nM |
| N#CCCCC1=CC2C=CC=CC1C2C1CCCCC1=O (stereo not shown) | U-937 | cell growth or viability |  | flow cytometry |  | 74 nM |
| Cc1cc(=O)oc2ccc(-c3cc(-c4cccc([N+](=O)[O-])c4)nc(N)n3)c(O)c12 | KB | cell growth or viability |  | MTT | 72 h | 63.6 µg/mL |
| Cc1oc2cc(OC(=O)c3ccco3)ccc2c(=O)c1-c1ccccc1 | human Neutrophil | cell migration | inhibitor |  |  | 880 nM |
